A selection: hits, their analogues and other compounds. The true share with any hit is near 3.4%.
E-sel inducer = E-selectin induction on HUVECs; P16581; HUVEC E-selectin immunofluorescence imaging; normalized: neutral wells 0, TNF-alpha wells 100; activation, % at 7.58 µM; actives 0.37% (n = 260,000); AID 686992;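 active = mean E-selectin-positive cell signal at least 10% of the positive control, reached in at least 60% of replicates, without over 20% cell loss; inconclusive = no rule given, readout overlaps actives, possibly toxicity-flagged; inactive = the rest, including those meeting only one limit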
Target sequence (P16581 whole entry, looked up): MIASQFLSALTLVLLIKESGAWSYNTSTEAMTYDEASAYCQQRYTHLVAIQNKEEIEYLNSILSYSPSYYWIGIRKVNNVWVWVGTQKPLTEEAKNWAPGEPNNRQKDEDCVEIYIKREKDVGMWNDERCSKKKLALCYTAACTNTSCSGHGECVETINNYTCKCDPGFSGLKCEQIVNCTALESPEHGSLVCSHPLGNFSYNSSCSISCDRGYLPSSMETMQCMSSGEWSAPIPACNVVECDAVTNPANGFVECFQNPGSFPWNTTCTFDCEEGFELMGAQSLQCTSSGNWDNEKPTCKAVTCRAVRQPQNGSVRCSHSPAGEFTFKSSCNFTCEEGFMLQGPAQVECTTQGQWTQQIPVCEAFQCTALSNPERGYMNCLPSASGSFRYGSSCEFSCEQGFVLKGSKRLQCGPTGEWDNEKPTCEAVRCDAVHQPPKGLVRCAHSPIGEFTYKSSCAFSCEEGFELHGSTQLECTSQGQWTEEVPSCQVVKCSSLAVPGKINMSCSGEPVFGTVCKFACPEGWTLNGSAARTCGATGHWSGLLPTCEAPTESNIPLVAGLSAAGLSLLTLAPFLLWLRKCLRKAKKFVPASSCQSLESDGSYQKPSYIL
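Material: HUVEC primary endothelial cells; Amount: 3,000 cells per well; Dosing: single concentration; Medium: EGM-2 growth medium on 0.1% gelatin-coated wells; Read-out basis: percent E-selectin-positive cells; Signal: immunofluorescence imaging; Control set: TNF-alpha, DMSO.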
MLL AF4-AF9 inh = blocks AF4 peptide binding to human AF9. AlphaScreen, biotin-AF4 peptide binding to FLAG-AF9. P42568. AID 651704. actives 0.47% (n = 350,000). inhibition, % at 10 µM;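 active = every replicate reaching a set inhibition limit, whatever the replicate mean, cut at about 25% in these data; inconclusive = mean inhibition reaches that limit but some replicates miss it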;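 also: 0% = plate neutral control median and 100% = total signal loss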
SIRT5 block = inhibitors of human sirtuin-5 desuccinylase. inhibition, % at 15 µM. Purified SirT5, succinyl-peptide AMC, trypsin-coupled fluorescence. AID 652115. actives 1.1% (n = 330,000); in the data active = inhibition above about 15%; inconclusive = no clear call, values can overlap the other calls
ERAP1 HTS inh = inhibitors of human ERAP1 aminopeptidase. Q9NZ08. recombinant ERAP1, Leu-AMC fluorescence, 60 min. inhibition, % at 10.7 µM. actives 0.15% (n = 340,000);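 active = mean replicate inhibition of at least 30%, or all replicates individually reaching that 30% level; inactive = mean below 30% and not every replicate reaching it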;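 also: 0% = neutral control wells and 100% = L-leucinethiol positive control wells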
S100A4 MyoIIA = inhibitors of human S100A4 binding to myosin IIA peptide; AID 652163; P26447; inhibition, % at 10.7 µM; S100A4/TAMRA-MyoIIA peptide fluorescence polarization; actives 0.14% (n = 360,000);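 active = mean inhibition of at least 70% across replicates, with every replicate also reaching that level; inconclusive = mean inhibition reaches 70% but some replicates fall short; inactive = mean inhibition below 70%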
Target sequence (P26447 whole entry, looked up): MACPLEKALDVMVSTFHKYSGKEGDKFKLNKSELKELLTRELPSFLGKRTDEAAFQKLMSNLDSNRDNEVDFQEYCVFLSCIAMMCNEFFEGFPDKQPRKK
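Material: S100A4 monomer protein | Medium: HEPES pH 7.2 with CaCl2, KCl, NaCl, DTT, Triton | Reagent: Labelled myosin peptide probe, 5 nM | Doses: One dose per compound | Times: 5 min incubation before reading | Benchmarks: Neutral control DMSO, positive control TFP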
Ecoli rRNA inh = selective bacterial rRNA inhibition in E. coli. actives 1.6% (n = 350,000). GFP signal change (wild-type ribosome), % (no concentration beside the values). E. coli WT GFP vs humanized-ribosome RFP mutants, fluorescence, 24 h; stronger effect = lower value; DMSO median 0, no signal -100;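 active = significant combined selectivity score with lowered wild-type GFP, culture density cut under 30%, mutant RFP and density less affected; inactive = any of these conditions unmet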
AlphaScreen intf = interferes with the AlphaScreen assay signal; shares compounds with MLL AF4-AF9 inh; AlphaScreen interference counter-screen, signal luminescence; AC50, µM (titrated, usually from 12 µM), without a hit: at the top dose activity change, negative = inhibition; actives 45% (n = 530); cut-off not given, nearly all actives have AC50 up to about 14 µM
AID977621 = wild-type E. coli growth inhibition versus H69 humanized strain – H69 mutant RFP, wild-type GFP, cherry-pick, dose response; fluorescence, 24 h; shares compounds with Ecoli rRNA inh; activity change, negative = inhibition at 50 µM; 1,900 tested, under 10 active;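 active = Wild-type ribosome reporter drop at least double the humanized mutant ribosome reporter drop, growth loss under a set limit; inconclusive = no clear call, values can overlap the other calls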;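 also: wild-type GFP and H69 mutant RFP strains grown together 50/50 in each well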
AID977628 = E. coli growth inhibition, wild-type GFP versus h24 humanized RFP strain, dose response, h24 mutant RFP vs wild-type GFP, cherry-pick; AID 977628; shares compounds with Ecoli rRNA inh; E. coli WT GFP strain growth, fluorescence, 24 h; activity change, negative = inhibition at 50 µM; 1,900 tested, under 10 active;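 active = compound lowering the normal-ribosome reporter at least twice as much as the humanized-ribosome reporter, growth loss under a set limit; inconclusive = no clear call, values can overlap the other calls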;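 also: wild-type GFP and h24 humanized RFP strains co-cultured 1 to 1 per well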
The depositor's hits bear a star; ? = inconclusive; / = no result shown; ! = not confirmed by another sample; [ ] = dose if it differs, or a comment.

SMILES	E-sel inducer	MLL AF4-AF9 inh	SIRT5 block	ERAP1 HTS inh	S100A4 MyoIIA	Ecoli rRNA inh	AID977621	AID977628	others
Cc1ccc(C(=O)Nc2cccc3[nH]c(C(F)(F)F)nc23)cc1	/	0	-5	-2	-17	-24*	-7.3	/
O=C(COc1ccccc1)Nc1ccc(Cl)cn1	-1	1	-2	1	0	1	/	/
O=C(CSCc1c(Cl)cccc1Cl)NCc1ccccn1	4	-1	-5	-5	-45	-23*	-5.6	-2.1
CN(C)C(CNC(=O)c1ccc([N+](=O)[O-])cc1Cl)c1ccco1 (centres undefined)	/	1	1	2	0	1	/	/
COC(=O)C1=C[C@@H](C(=O)OC)[C@@H]2C3=C(C(=O)C2(C)C)[C@H](c2ccccc2)[C@@H]2C(=O)N(C)C(=O)[C@@H]2[C@@H]3C1	0	?	-12	-4	16	2	/	/	AlphaScreen intf=16%
C/C=C/c1ccc2c(c1)O[C@@H](CN(C)C(=O)Nc1cccc(F)c1)[C@H](C)CN([C@H](C)CO)S2(=O)=O	0	5	4	1	10	-10	/	/
C[C@H](CO)N1C[C@H](C)[C@@H](CN(C)Cc2ccc(C(F)(F)F)cc2)Oc2ccc(NC(=O)Cc3cn(C)c4ccccc34)cc2CC1=O	-3	-4	0	-1	-6	3	/	/
C/C=C/c1ccc([C@H]2[C@@H](CNS(C)(=O)=O)N(CC3CCCC3)[C@H]2CO)cc1	0	-9	4	3	1	0	/	/
CCCCNC(=O)c1onc(CSc2cc(C)cc(C)c2)c1C(=O)O	0	/	-2	-2	-5	-29*	-7.9	/
CC(C)NC(=O)Nc1cccc2c1O[C@H](CN(C)C)[C@H](C)CN([C@H](C)CO)C2=O	-1	1	-4	0	-10	4	/	/
Fc1ccc(CSc2nnc(-c3ccco3)o2)cc1	1	1	-3	1	-4	-17*	?	1.4
Cc1ccn2c(Nc3ccc4c(c3)OCO4)c(-c3ccccn3)nc2c1	/	32*	1	-3	46	25	/	/	AlphaScreen intf=9.3µM*
C[C@@H]1CN([C@H](C)CO)C(=O)c2cccc(NS(=O)(=O)c3cccs3)c2O[C@H]1CN(C)C(=O)Nc1ccc(C(F)(F)F)cc1	/	-1	-1	1	11	/	/	/
CCOC(=O)C1NN=C(C(=O)c2ccccc2)C1c1ccc(OC)cc1 (centres undefined)	/	0	1	10	-2	-25*	-9	-6.3
CCCC(=O)Nc1sc2c(c1C(=O)Nc1ccccn1)CCCC2	-3	3	2	0	-4	-30*	-18	-16
Cc1cc(Br)cn2c(Cc3ccccc3)c(-c3ccc(Cl)cc3)nc12	0	0	-24	0	-6	1	/	/
COc1ccccc1OCC(=O)Nc1ccc(S(=O)(=O)N2CCCCCC2)cc1	/	3	-1	9	-2	-19*	-15	/
CC(C)NC(=O)Nc1ccc2c(c1)CC(=O)N([C@H](C)CO)C[C@@H](C)[C@@H](CN(C)C(=O)NC(C)C)O2	0	-1	-2	0	0	3	/	/
COc1ccc(CN(C)C[C@H]2OCCCC[C@@H](C)Oc3ccc(NC(=O)Nc4ccc5c(c4)OCO5)cc3C(=O)N([C@@H](C)CO)C[C@H]2C)cc1	0	32*	4	-3	-5	4	/	/
COc1ccc(NC(=O)N(C)C[C@@H]2OCCCC[C@@H](C)Oc3ccc(NS(=O)(=O)c4ccccc4)cc3C(=O)N([C@H](C)CO)C[C@@H]2C)cc1	0	-1	0	-6	-9	1	/	/
C[C@@H]1CCCCO[C@@H](CN(C)C(=O)NC2CCCCC2)[C@@H](C)CN([C@H](C)CO)C(=O)c2cc(NS(=O)(=O)c3ccc(F)cc3)ccc2O1	/	-3	5	0	-6	2	/	/
COc1ccc(NC(=O)Nc2ccc3c(c2)C(=O)N([C@H](C)CO)C[C@@H](C)[C@@H](CN(C)Cc2ccc(C(=O)O)cc2)OCCCC[C@H](C)O3)cc1	0	2	2	0	7	1	/	/
O=C(Nc1ccccc1)N1CCCCN2[C@@H](CO)[C@H](c3ccc(Br)cc3)[C@@H]2C1	-1	1	-1	5	0	-23*	/	?
CC(=O)N(C)C[C@@H]1Oc2ccccc2C(=O)N(C)C[C@@H]1C	/	/	/	/	/	2	/	/
C[C@@H]1CN([C@H](C)CO)C(=O)Cc2cc(NS(=O)(=O)c3ccc(F)cc3)ccc2O[C@H]1CN(C)C(=O)Nc1ccc(C(F)(F)F)cc1	1	0	4	-3	-8	0	/	/
SMILES	E-sel inducer	MLL AF4-AF9 inh	SIRT5 block	ERAP1 HTS inh	S100A4 MyoIIA	Ecoli rRNA inh	AID977621	AID977628	others
CN(C)S(=O)(=O)N1CCN(c2ccccc2Cl)CC1	/	1	-1	2	-1	-21*	-0.038	-7.4
CNC(=S)N1N=C(c2ccc(C)cc2)CC1c1ccc(N(C)C)cc1 (centres undefined)	0	31*	-2	4	-4	/	/	/	AlphaScreen intf=-27%
C[C@@H]1CCCCO[C@H](CN(C)S(=O)(=O)c2ccc(F)cc2)[C@@H](C)CN([C@@H](C)CO)C(=O)c2cc(NS(C)(=O)=O)ccc2O1	0	-1	12	-6	21	-3	/	/
COc1ccc(NC(=O)CSc2n[nH]c(-c3ccncc3)n2)c([N+](=O)[O-])c1	0	-1	-3	-1	-5	-18*	?	-4.8
CN(C)CCCN(C(=O)COc1ccc(Cl)cc1)c1nc2ccc(F)cc2s1	0	11	0	4	-37	-23*	-6.3	-4.4
CC(C)CC#Cc1cnc2c(c1)C(=O)N([C@H](C)CO)C[C@H](C)[C@@H](CN(C)C(=O)c1ccc(F)cc1)O2	1	2	2	-4	-6	-4	/	/
O=C1c2ccccc2CSc2c(O)cccc21	/	-1	-1	0	-12	-31*	-10	-11
